Screens: PubChem BioAssay, The Scripps Research Institute Molecular Screening Center
Rows were chosen to be rich in hits. Some 4.3% of all compounds tested hit in one or more screens of this group.
TAAR1 agonist: agonists of human TAAR1. AID 624467. hit rate 0.99% among 360,000. CHO RD-HGA16 TAAR1, Fluo-8 calcium fluorescence; vehicle wells 0%, saturating PEA agonist 100%. Q96RJ0. activation, % at 3 µM;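 active = activation above the mean activation of all test compounds in the run plus 3 SD, cut at about 38% in these data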
Target sequence (Q96RJ0 whole entry, looked up): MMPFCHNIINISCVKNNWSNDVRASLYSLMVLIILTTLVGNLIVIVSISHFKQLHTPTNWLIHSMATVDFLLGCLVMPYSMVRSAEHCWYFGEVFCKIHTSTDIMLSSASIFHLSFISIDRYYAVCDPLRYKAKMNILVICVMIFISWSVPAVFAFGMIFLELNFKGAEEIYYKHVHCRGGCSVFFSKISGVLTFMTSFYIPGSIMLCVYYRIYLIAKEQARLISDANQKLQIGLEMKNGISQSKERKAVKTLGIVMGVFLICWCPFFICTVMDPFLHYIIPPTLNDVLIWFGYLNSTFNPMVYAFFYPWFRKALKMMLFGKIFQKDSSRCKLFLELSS
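Test system: RD-HGA16 (CHO) cells co-expressing Gα16 and hTAAR1 | Doses: Single dose, 3 µM | Schedule: 17-24 h seeding, 75 min 37 °C dye, 30 min RT | Evaluation: % activation from peak over basal fluorescence ratio, DMSO-to-PEA scaled | Technique: Kinetic Fluo-8 calcium fluorescence | Benchmarks: Low control DMSO, high control PEA (EC100)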
TAAR1 antag: human TAAR1 antagonism. Q96RJ0. CHO RD-HGA16 TAAR1, Fluo-8 calcium fluorescence, antagonist. inhibition, % at 3 µM. hit rate 1.5% among 360,000;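 active = inhibition above a per-plate cutoff, the mean inhibition of test compounds on that plate plus 3 SD, cut at about 49% in these data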
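Test system – hTAAR1-expressing CHO RD-HGA16 cells, Gα16-coupled · Also added – β-PEA at EC80 concentration, post-compound challenge · Compound – 3 µM, single point · Incubation – dye loading 75 min at 37 °C, then 30 min room temperature · Measured by – Fluo-8 intracellular calcium dye fluorescence, real-time kinetic reads · Benchmarks – vehicle and agonist controls · Replicates – singlicate, one well per test compound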
OX1R antag-1: human HCRTR1 antagonism; O43613; CHO/OX1R cells, Fluo-8 calcium fluorescence, orexin A; inhibition, % at 5 µM; hit rate 0.43% among 330,000;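 active = inhibition above its plate's threshold, mean inhibition of all tested compounds on the plate plus 3 SD, cut at about 37% in these data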
Target sequence (O43613 whole entry, looked up): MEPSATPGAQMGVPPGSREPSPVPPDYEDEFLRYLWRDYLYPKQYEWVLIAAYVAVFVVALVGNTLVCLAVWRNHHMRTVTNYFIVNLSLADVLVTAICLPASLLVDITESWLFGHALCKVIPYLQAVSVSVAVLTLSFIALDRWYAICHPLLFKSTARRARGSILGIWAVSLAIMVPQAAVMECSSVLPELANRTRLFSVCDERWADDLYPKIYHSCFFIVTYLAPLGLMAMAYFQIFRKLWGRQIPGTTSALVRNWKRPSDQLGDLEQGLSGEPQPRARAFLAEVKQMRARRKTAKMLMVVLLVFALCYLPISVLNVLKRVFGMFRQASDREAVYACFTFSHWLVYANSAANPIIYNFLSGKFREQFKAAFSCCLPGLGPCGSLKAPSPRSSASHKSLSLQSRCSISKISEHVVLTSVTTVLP
OX1R antag-2: OX1R (human) antagonism; OX1R-expressing cells, FRET antagonist read-out; inhibition, % at 6.6 µM; hit rate 1.8% among 330,000; in the data active = inhibition mostly above about 38%, no sharp cut-off; inactive = mostly below about 40%
GalR3 antagonist: antagonists of human GalR3; HEK293 GalR3-CNG cAMP membrane potential fluorescence; galR3 body fused to GalR1 C-terminus; inhibition, % at 3 µM; hit rate 0.44% among 360,000; AID 651719;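 active = inhibition above the screen-wide average plus 3 SD, cut at about 13% in these data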;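 also: forskolin and galanin both at EC90 stimulate the cells; cAMP rise reported by CNG channel membrane potential dye signal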
CHO parental Ca: signal in parental CHO cells, OX1R antagonist counter-screen; parental CHO-K1, ATP-induced calcium, Fluo-8 fluorescence; inhibition, % at 5.6 µM; AID 463079; hit rate 0.63% among 330,000;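 active = inhibition above that plate's mean sample inhibition plus 3 SD, cut at about 26% in these data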
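Assay system: parental CHO cells; Read-out basis: percent inhibition of ATP-evoked calcium rise, normalized to controls; Benchmarks: ATP and no-ATP DMSO wells; Compound dosing: single nominal dose of 5.6 µM per compound; Signal: Fluo-8 calcium dye fluorescence; Also added: ATP as calcium-mobilizing challenge; Repeats: singlicate.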
Of the large screens only hits and unclear results are named; the others gave an inactive call.

Cc1ccc2ccc(C(Nc3ccccc3)c3ccc(Cl)cc3)c(O)c2n1 (stereo not drawn)	none (no result: OX1R antag-1, OX1R antag-2, CHO parental Ca)
O=c1c(-c2ccc(Cl)cc2)[n+]([O-])c2ccccc2n1OCc1ccccn1	none
O=C(c1ccc(C(F)(F)F)cc1)C1CCCN(C(=O)CCc2ccncc2)C1 (stereo not drawn)	none
C=CCN1C(=O)c2n[nH]c(C(C)C)c2C1c1ccc(C)cc1 (stereo not drawn)	none (no result: OX1R antag-1, OX1R antag-2, CHO parental Ca)
COc1ccccc1C(=O)NCCC(=O)N1CC=C(c2ccccc2)CC1	none
COc1ccc(CNC(=O)c2sccc2-c2ccccc2)cc1OC	none
Cc1c(/C=C/C(=O)c2ccc(O)cc2)cnn1C	none
COc1cc(C=C2C(=O)C=CC2=O)ccc1O	TAAR1 agonist 43 (no result: OX1R antag-1, OX1R antag-2, CHO parental Ca)
CCOC(=O)CSC1=NC(=O)/C(=C\c2ccc(Cl)cc2)S1	OX1R antag-2 72
Cc1cc2c(cc1C)NC(CC(=O)NCc1ccccc1)C(=O)N2 (stereo not drawn)	OX1R antag-2 35
CCN=C1SC(CC(=O)Nc2ccc3c(c2)OCO3)C(=O)N1CC (stereo not drawn)	TAAR1 antag 59
Cc1ccc2nc(N(CCCN(C)C)C(=O)c3ccc(S(=O)(=O)N4CCCCCC4)cc3)sc2c1	TAAR1 agonist 50
Cc1ccc(CCNC(=O)c2ccc(CS(=O)(=O)Cc3ccccc3F)o2)cc1	none
COc1ccc(S(=O)(=O)N2CCCCCC2)cc1C(=O)NCCc1ccccc1	none
CCc1ccc(NC(=O)C2CCN(S(=O)(=O)c3ccc4c(c3)NC(=O)C(C)S4)CC2)cc1 (stereo not drawn)	CHO parental Ca 57
Cc1c(/C=C/C(=O)c2ccccc2)cnn1C	OX1R antag-2 41.0
CCOC(=O)C1(C)CCCN(C(=O)c2ccc(-c3ccccc3)cc2)C1 (stereo not drawn)	none (no result: OX1R antag-1, OX1R antag-2, CHO parental Ca)
N#Cc1nc(-c2cccs2)oc1NCc1ccc(Cl)cc1	TAAR1 antag 50
CC(C(=O)Nc1cccnc1)c1ccc([N+](=O)[O-])cc1 (stereo not drawn)	none
CCN1CCN(CCNC(=O)c2ccc(CS(=O)c3ccc(Br)cc3)o2)CC1 (stereo not drawn)	none
Cc1ccccc1NC(=O)C1CCCN1S(=O)(=O)c1cccc2cccnc12 (stereo not drawn)	OX1R antag-2 42.9 (no result: TAAR1 agonist, TAAR1 antag, GalR3 antagonist)
O=C(N/N=C/c1ccccc1[N+](=O)[O-])c1cnccn1	none
O=C(C1=C(O)C(=O)N(c2nccs2)C1c1ccccc1)c1cc2ccccc2o1 (stereo not drawn)	OX1R antag-1 52
COc1ccc(-c2csc(NC(=O)c3cccc(N4C(=O)CCC4=O)c3)n2)cc1C	TAAR1 antag 49
COc1ccc(-c2sc3cc(OC)c(OC)cc3c2C#CCCO)cc1	none
CCS(=O)(=O)c1ncc(Cl)c(C(=O)Nc2ccc(S(=O)(=O)N3CCC(C)CC3)cc2)n1	OX1R antag-2 47, CHO parental Ca 41
CC(O)(c1cccnc1)c1nc(-c2cccc3cccnc23)cs1 (stereo not drawn)	none (no result: OX1R antag-1, OX1R antag-2, CHO parental Ca)
CC(C)[C@H](NC(=O)OCc1ccccc1)C(=O)OCc1cc(=O)oc2cc(O)ccc12	TAAR1 antag 54
C=CCC[C@H](Cc1ccc(F)cc1)C(=O)OC[C@H]1CCCN1C(=O)[C@@H](CC=C)CC(=O)NCCO	none
COc1ccccc1C(=O)NCc1ccc2c(c1)OCO2	none
Clc1ccccc1OCc1nnc(-c2ccccc2Br)o1	none
Cc1ccc(C(=O)Nc2cccc(NC(=O)c3cccs3)c2)c(C)c1	OX1R antag-2 64.1
c1cc2[nH]snc2c2nc(C3CC3)nc12	OX1R antag-2 46
CCOC(=O)N1CCN(c2ncnc3c2[nH]c2ccc(F)cc23)CC1	OX1R antag-1 52, CHO parental Ca 47
CC(C)/C=C1\CC/C(=C\c2ccc(N(C)C)cc2)C1=O	TAAR1 agonist 56.6, TAAR1 antag 71.7, OX1R antag-1 65.6, CHO parental Ca 53.1
CC(Sc1nnc(CN2CCCC2)n1Cc1ccccc1)C(=O)Nc1ccc(F)cc1Cl (stereo not drawn)	none (no result: OX1R antag-1, OX1R antag-2, CHO parental Ca)
COc1ccc(-c2noc(C3CCCN(S(=O)(=O)c4cccc(Cl)c4C)C3)n2)cc1OC (stereo not drawn)	OX1R antag-2 45.4
Cc1cccc(NC(=O)C2CCCN(S(=O)(=O)c3cccc4cccnc34)C2)c1 (stereo not drawn)	OX1R antag-2 53.6
CCN(CC)CCn1c2ccccc2c2nc3ccccc3nc21	OX1R antag-2 67
CCCCOCCCNC(=O)C[C@H]1C[C@@]2(C(=O)OC)C(=C[C@H](C(C)(C)C)O[C@@H]2C)N(CCC2=CCCCC2)C1=O	none (no result: OX1R antag-1, OX1R antag-2, CHO parental Ca)
CCOC(=O)[C@]12CCCC=C1N(Cc1ccc(Cl)cc1Cl)C(=O)[C@H](CC(=O)NCCc1ccccc1OC)C2	TAAR1 agonist 40 (no result: OX1R antag-1, OX1R antag-2, CHO parental Ca)
CCN(CC)CCCNC(=O)c1oc2ccc(S(=O)(=O)N3CC(C)CC(C)C3)cc2c1C (stereo not drawn)	none
COc1ccc(C(=O)Nc2cccc(/C(C)=N\NC(=O)c3ccoc3C)c2)cc1OC	TAAR1 antag 49.2 (no result: OX1R antag-1, OX1R antag-2, CHO parental Ca)
Nc1ncnc2c1ncn2[C@@H]1O[C@H](CNCc2c(OCc3ccccc3F)ccc3ccccc23)[C@@H](O)[C@H]1O	none
CC/C(=C\c1ccc(N(C)C)cc1)c1ccncc1	none (no result: OX1R antag-1, OX1R antag-2, CHO parental Ca)
O=S(=O)(c1ccc(NC(=S)NN=C(Cc2ccccc2)Cc2ccccc2)cc1)N1CCOCC1	none
Cc1ccn2cc(-c3cccc(NC(=O)c4cccs4)c3)nc2c1	OX1R antag-2 75.4
CN(c1cccnc1)c1ccc(NC(=O)CCc2c[nH]c3ccccc23)cc1Br	none (no result: OX1R antag-1, OX1R antag-2, CHO parental Ca)
CCOC(=O)CSc1nnc2c3ccccc3n(C)c2n1	none
COC/C=C/C1=CC2=CC(=O)C(C)(OC(=O)c3cnc4ccccc4n3)C(=O)C2=CN1CCc1c[nH]c2ccccc12 (stereo not drawn)	none (no result: TAAR1 agonist, TAAR1 antag, GalR3 antagonist)
COc1ccc(COc2ccccc2C(=O)NCc2ccccc2)cc1F	TAAR1 antag 70.9, CHO parental Ca 34.3
Cn1cc([C@]2(O)C(=O)Nc3ccc(F)cc32)c2ccccc21	none (no result: OX1R antag-1, OX1R antag-2, CHO parental Ca)
COC(=O)C1=C(C)N(C)C(=NCc2ccc(C(F)(F)F)cc2)NC1c1ccc(Cl)cc1 (stereo not drawn)	none (no result: OX1R antag-1, OX1R antag-2, CHO parental Ca)
CCN(CC)CCn1c2ccccc2c2n[nH]c(=S)nc21	none
CCCC1/C(=N/O)CC(c2ccccc2)NC1c1ccccc1 (stereo not drawn)	TAAR1 antag 57
S=C(NCCCN1CCOCC1)N1CCN(c2nc(-c3ccccc3)cs2)CC1	none
O=C(N[C@H](Cc1ccccc1)C(=O)NCc1ccc2c(c1)OCO2)[C@H]1O[C@@H](n2ccc(=O)[nH]c2=O)[C@H](O)[C@@H]1O	none (no result: OX1R antag-1, OX1R antag-2, CHO parental Ca)
CCOC(=O)Cc1csc(NC(=O)CSc2ncnc3c2cnn3-c2ccccc2Cl)n1	TAAR1 antag 62 (no result: OX1R antag-1, OX1R antag-2, CHO parental Ca)
